Source: publication PMC11253873 (RSC Medicinal Chemistry, 2024)
In brackets after ≈: the same amount, converted by molar mass. Several values for one entry are separate records, joined by “and”; a condition that tells them apart may be missing. Equal values may be shown once.

Key:
Mtb H37Rv = assay: microbe, parasite or virus in culture; assay type: cell-based, Mycobacterium tuberculosis; conditions: Mycobacterium tuberculosis, H37RV, 336 h, read-out: Mtb MIC
HepG2 cells = assay: HepG2 cell inhibition; assay type: cell-based; conditions: Homo sapiens, HepG2, 24 h, read-out: HepG2 IC50
[1] = test system: MEP pathway in P. falciparum parasites; assay: IPP rescue of inhibitor-treated P. falciparum; assay type: cell-based, Plasmodium falciparum; conditions: 125 μM IPP added to media
Summary of the method: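 The rescue format is the standard 3-day growth assay with 125 μM IPP present throughout. Parasites are at 0.5% parasitemia and 2% hematocrit in supplemented RPMI-1640/Albumax, under 5% O2/5% CO2/90% N2 at 37 °C, with 1.2 nM–492.4 μM test compound. Growth is measured as PicoGreen DNA fluorescence and fitted to a 4-parameter dose–response curve. Technical duplicates, biological triplicate.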

[2] = test system: had1 mutant Pf strain (E1-C12); assay: Growth inhibition of fosmidomycin-resistant had1 mutant P. falciparum; assay type: cell-based, Plasmodium falciparum; conditions: had1 mutant versus wild type 3D7
Summary of the method: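 Asynchronous cultures of wild-type 3D7 and fosmidomycin-resistant had1 strain E1-C12 are kept at 2% hematocrit in supplemented RPMI-1640 with 0.5% Albumax, under 5% O2/5% CO2/90% N2 at 37 °C. Parasites are diluted to 0.5% parasitemia and exposed to 1.2 nM–492.4 μM test compound from the start. After 3 days, DNA is read with PicoGreen (ex 485/em 528 nm). IC50 comes from a 4-parameter nonlinear fit. Technical duplicates, biological triplicate.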

## COc1ccc(C(C)ON(CCC(c2ccc(Cl)c(Cl)c2)P(=O)(OCOC(=O)C(C)(C)C)OCOC(=O)C(C)(C)C)C(C)=O)cc1 (stereo not shown) [Compound 7l, ({[1-(3,4-Dichlorophenyl)-3-{N-[1-(4-methoxyphenyl)ethoxy]acetamido}propyl]({[(2,2-dimethylpropanoyl)oxy]methoxy})phosphoryl}oxy)methyl 2,2-dimethylpropanoate]
Mtb H37Rv
  MIC: 4.6 µg/mL (≈ 6.53 µM)
HepG2 cells
  IC50: > 100 µg/mL and > 140 µM
[1]
  IPP rescue of growth of drug-treated P. falciparum parasites: rescues the growth
[2]
  cross resistance of fosmidomycin-resistant had1 mutant Pf strain: displayed increased resistance
